From ChEMBL document CHEMBL3046199, “Synthesis and antiviral activities of pyrazole derivatives containing an oxime moiety” (J Agric Food Chem, 2008)

What was measured:
Tobacco mosaic virus [1] = experiment: In vivo antiviral activity against Tobacco mosaic virus (TMV) infected left side of tobacco leaves assessed as inactivation effect at 500 ug/ml co-incubated with virus for 30 min before inoculation onto leaves measured at 3-4 days after viral challenge; format: functional
Tobacco mosaic virus [2] = experiment: In vivo antiviral activity against Tobacco mosaic virus (TMV) infected left side of tobacco leaves assessed as curative effect at 500 ug/ml treated after viral inoculation measured at 3-4 days after viral challenge; format: functional
Tobacco mosaic virus [3] = experiment: In vivo antiviral activity against Tobacco mosaic virus (TMV) infected left side of tobacco leaves assessed as protective effect at 500 ug/ml treated 12 hr before viral inoculation measured at 3-4 days after viral challenge; format: functional
Summary of the method: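 TMV purified from inoculated N. tabacum upper leaves (ground in phosphate buffer, filtered, centrifuged at 10000g, twice PEG-treated, all at 4 °C), concentration from A260. Compound solution smeared on left half of same-age N. tabacum leaves, solvent on right half as control. Leaves inoculated 12 h later by brush with 6 × 10^-3 mg/mL TMV over silicon carbide. Local lesions counted 3-4 days post-inoculation, three repetitions. Inhibition % = (control lesions − treated lesions)/control lesions × 100.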

Tobacco mosaic virus [4] = experiment: In vivo antiviral activity against Tobacco mosaic virus (TMV) infected left side of tobacco leaves assessed as inactivation effect at 250 ug/ml co-incubated with virus for 30 min before inoculation onto leaves measured at 3-4 days after viral challenge; format: functional
Tobacco mosaic virus [5] = experiment: In vivo antiviral activity against Tobacco mosaic virus (TMV) infected left side of tobacco leaves assessed as inactivation effect at 62.5 ug/ml co-incubated with virus for 30 min before inoculation onto leaves measured at 3-4 days after viral challenge; format: functional
Tobacco mosaic virus [6] = experiment: In vivo antiviral activity against Tobacco mosaic virus (TMV) infected left side of tobacco leaves assessed as inactivation effect at […] ug/ml co-incubated with virus for 30 min before inoculation onto leaves measured at 3-4 days after viral challenge; format: functional
Tobacco mosaic virus [7] = experiment: In vivo antiviral activity against Tobacco mosaic virus (TMV) infected left side of tobacco leaves assessed as inactivation effect at 125 ug/ml co-incubated with virus for 30 min before inoculation onto leaves measured at 3-4 days after viral challenge; format: functional
Tobacco mosaic virus [8] = experiment: In vivo antiviral activity against Tobacco mosaic virus (TMV) infected left side of tobacco leaves assessed as inactivation effect co-incubated with virus for 30 min before inoculation onto leaves measured at 3-4 days after viral challenge; format: functional, organism-based

| SMILES | Activity (Tobacco mosaic virus [1]) [%] | Activity (Tobacco mosaic virus [2]) [%] | Activity (Tobacco mosaic virus [3]) [%] | Activity (Tobacco mosaic virus [4]) [%] | Activity (Tobacco mosaic virus [5]) [%] | Activity (Tobacco mosaic virus [6]) [%] | Activity (Tobacco mosaic virus [7]) [%] | EC50 (Tobacco mosaic virus [8]) [mg/L] |
| --- | --- | --- | --- | --- | --- | --- | --- | --- |
| Cc1ccc(-n2nc(C)c(/C=N/OCc3ccc(Cl)nc3)c2Sc2ccc(F)cc2)cc1 | 56.6 | 22 | 31 |  |  |  |  |  |
| Cc1ccc(Sc2c(/C=N/OCc3ccc(Cl)nc3)c(C)nn2-c2ccc(C)cc2)cc1 | 61 | 32.1 | 15.7 |  |  |  |  |  |
| Cc1ccc(-n2nc(C)c(/C=N/OCc3c(C)nn(-c4ccc(Cl)cc4)c3Cl)c2Sc2ccc(F)cc2)cc1 | 43 | 31.9 | 19 |  |  |  |  |  |
| Cc1nn(-c2ccccc2)c(Sc2ccc(F)cc2)c1/C=N/OCc1c(C)nn(-c2ccc(Cl)cc2)c1Cl | 55.9 | 35.6 | 32 |  |  |  |  |  |
| Cc1ccc(Sc2c(/C=N/OCc3c(C)nn(-c4ccc(C)cc4)c3Cl)c(C)nn2-c2ccc(C)cc2)cc1 | 51.2 | 38.9 | 44.8 |  |  |  |  |  |
| Cc1ccc(-n2nc(C)c(CO/N=C/c3c(C)nn(-c4ccc(C)cc4)c3Sc3ccc(F)cc3)c2Cl)cc1 | 50.9 | 22 | 41 |  |  |  |  |  |
| Cc1ccc(Sc2c(/C=N/OCc3c(C)nn(-c4ccc(C)cc4)c3Cl)c(C)nn2-c2ccc(Cl)cc2)cc1 | 36.7 | 18.9 | 21 |  |  |  |  |  |
| Cc1ccc(S(=O)(=O)c2c(/C=N/OCc3ccc(Cl)nc3)c(C)nn2-c2ccccc2)cc1 | 45 | 9 | 28 |  |  |  |  |  |
| COc1ccc(S(=O)(=O)c2c(/C=N/OCc3ccc(Cl)nc3)c(C)nn2-c2ccccc2)cc1 | 30.1 | 15.6 | 29.8 |  |  |  |  |  |
| Cc1nn(-c2ccccc2)c(S(=O)(=O)c2ccc(F)cc2)c1/C=N/OCc1ccc(Cl)nc1 | 20.6 | 21.7 | 40.2 |  |  |  |  |  |
| Cc1nn(-c2cccc(Cl)c2)c(S(=O)(=O)c2ccc(F)cc2)c1/C=N/OCc1ccc(Cl)nc1 | 30 | 11 | 12.9 |  |  |  |  |  |
| Cc1ccc(S(=O)(=O)c2c(/C=N/OCc3ccc(Cl)nc3)c(C)nn2-c2ccc(Cl)cc2)cc1 | 33.3 | 9.2 | 31.3 |  |  |  |  |  |
| COc1ccc(S(=O)(=O)c2c(/C=N/OCc3ccc(Cl)nc3)c(C)nn2-c2ccc(Cl)cc2)cc1 | 30.9 | 3.6 | 16.4 |  |  |  |  |  |
| Cc1nn(-c2ccc(Cl)cc2)c(S(=O)(=O)c2ccc(F)cc2)c1/C=N/OCc1ccc(Cl)nc1 | 44.1 | 7.7 | 42.2 |  |  |  |  |  |
| Cc1ccc(-n2nc(C)c(/C=N/OCc3ccc(Cl)nc3)c2S(=O)(=O)c2ccc(F)cc2)cc1 | 11 | 22 | 28.2 |  |  |  |  |  |
| Cc1ccc(Sc2c(/C=N/OCc3ccc(Cl)nc3)c(C)nn2-c2ccccc2)cc1 | 90.4 | 47 | 31.3 | 76 | 55.1 | 40.1 | 69.2 | 58.7 |
| COc1ccc(Sc2c(/C=N/OCc3ccc(Cl)nc3)c(C)nn2-c2ccccc2)cc1 | 71.2 | 26.6 | 16.4 | 65 | 41 | 32 | 48.9 | 115 |
| Cc1nn(-c2ccccc2)c(Sc2ccc(F)cc2)c1/C=N/OCc1ccc(Cl)nc1 | 65.9 | 24 | 18.9 |  |  |  |  |  |
| Cc1nn(-c2cccc(Cl)c2)c(Sc2ccc(F)cc2)c1/C=N/OCc1ccc(Cl)nc1 | 61.7 | 34.3 | 28.6 |  |  |  |  |  |
| Cc1ccc(Sc2c(/C=N/OCc3ccc(Cl)nc3)c(C)nn2-c2ccc(Cl)cc2)cc1 | 61.2 | 26 | 37.7 |  |  |  |  |  |
| COc1ccc(Sc2c(/C=N/OCc3ccc(Cl)nc3)c(C)nn2-c2ccc(Cl)cc2)cc1 | 34.5 | 12.9 | 22 |  |  |  |  |  |
| Cc1nn(-c2ccc(Cl)cc2)c(Sc2ccc(F)cc2)c1/C=N/OCc1ccc(Cl)nc1 | 80.6 | 37.3 | 43.5 | 65.7 | 51.2 | 40.6 | 53 | 65.3 |
| CNCC(=O)N[C@@H](CO)C(=O)N[C@H]1[C@H](O)[C@@H](O)[C@H](n2ccc(N)nc2=O)O[C@@H]1C(N)=O [NINGNANMYCIN] | 98 | 54.8 | 57 | 81.1 | 59.9 | 44 | 72 | 52.7 |
